# Tb MetRS inh – T. brucei MetRS inhibitors, primary screen, biochemical, luminescence. inhibition, % at 11.9 µM. purified T. brucei MetRS, ATP depletion, Kinase-Glo luminescence. 0.4% of 360,000 active;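 active = inhibition above a per-plate cutoff of the control wells' mean inhibition plus 3 SD, cut at about 5.5% in these data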;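 note: 0% = DMSO wells median and 100% = median of wells with control inhibitor compound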
#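 Dosing: 11.9 µM compound single dose, 0.9% DMSO; Assay system: purified T. brucei MetRS enzyme; Measured by: Kinase-Glo luciferase luminescence reporting remaining unconsumed ATP; Schedule: 15 min plus 2 h at 25 °C.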
# MsrA inh – bovine MsrA enzyme inhibitors, primary screen, biochemical, absorbance, HTS. Methionine sulfoxide reductase A (Bos taurus). purified bovine MsrA, absorbance read-out. inhibition, % at 15.5 µM. 0.75% of 360,000 active. AID 651718, 2012;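 note: 0% = vehicle wells with enzyme and 100% = reference inhibitor wells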
# bovine MsrA act – bovine MsrA enzyme activators, primary screen, biochemical, absorbance, HTS; 0.3% of 360,000 active; activation, % at 10.6 µM; Methionine sulfoxide reductase A (Bos taurus); purified bovine MsrA, absorbance read-out; in the data active = activation above about 7.5%;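 note: 0% = vehicle and 100% = reference activator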
# proCasp7 act – procaspase-7 activators, primary screen, counter-screen for procaspase-3 activator project, biochemical, absorbance, HTS, human. recombinant procaspase-7, Ac-DEVD-pNA absorbance 405 nm; D23A/D198A/D206A triple mutant, cannot self-cleave; scale: DMSO 0, 5 µM enzyme 100. Caspase-7 (Homo sapiens), P55210. 0.093% of 330,000 active. activation, % at 8.5 µM;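 active = percent activation above the screen-wide mean plus 3 SD, cut at about 25% in these data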
# Target sequence (P55210 whole entry D23A/D198A/D206A): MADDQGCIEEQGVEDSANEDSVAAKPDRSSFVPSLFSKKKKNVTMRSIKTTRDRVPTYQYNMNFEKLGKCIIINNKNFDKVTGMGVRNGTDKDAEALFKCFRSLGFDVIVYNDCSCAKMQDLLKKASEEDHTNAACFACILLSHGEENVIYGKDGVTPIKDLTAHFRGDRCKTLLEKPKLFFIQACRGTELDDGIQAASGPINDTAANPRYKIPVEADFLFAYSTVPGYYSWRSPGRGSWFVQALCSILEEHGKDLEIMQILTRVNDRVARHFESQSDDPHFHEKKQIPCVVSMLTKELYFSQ
#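 Assay system: Uncleavable procaspase-7 mutant enzyme / Input: 2 µM procaspase-7 mutant as dispensed / Dosing: single nominal 8.5 µM compound dose, 0.8% DMSO final / Timing: 1 h enzyme–compound preincubation and 2 h substrate reaction, both 25 °C / Detection: p-Nitroaniline absorbance at 405 nm, read at 0 and 120 min / Replication: singlicate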
# procasp3 activ – activators of human procaspase-3 D3A mutant, primary screen, biochemical, absorbance, PC-3 D3A mutant, single concentration. Caspase-3 (Homo sapiens), P42574. recombinant procaspase-3 D3A, Ac-DEVD-pNA absorbance 405 nm. activation, % at 8.5 µM. 0.11% of 330,000 active;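 active = activation above the mean of all tested compounds plus 3 SD, cut at about 21% in these data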;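 note: 0% = DMSO alone and 100% = DMSO wells spiked with extra 5 µM PC-3 D3A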
# Target sequence (P42574 whole entry D9A/D28A/D175A): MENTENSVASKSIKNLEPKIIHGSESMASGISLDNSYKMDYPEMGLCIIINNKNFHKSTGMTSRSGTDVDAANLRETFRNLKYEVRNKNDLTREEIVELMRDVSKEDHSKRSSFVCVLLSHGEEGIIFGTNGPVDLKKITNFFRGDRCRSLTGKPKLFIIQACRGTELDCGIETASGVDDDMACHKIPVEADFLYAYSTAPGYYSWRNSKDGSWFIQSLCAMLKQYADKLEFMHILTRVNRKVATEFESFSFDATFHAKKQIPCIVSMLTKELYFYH
#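 Assay system: Procaspase-3 D3A mutant, all three cleavage aspartates alanine. Buffer or medium: Zinc-free HEPES saline buffer with Triton X-100. Times: 1 h compound preincubation, 2 h substrate hydrolysis at 25 °C. Measured by: 405 nm absorbance of p-nitroaniline, reads at 0 and 120 min. Read-out basis: percent activation relative to control range. Replicates: singlicate.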
# MsrA inh confirm – bovine MsrA inhibitors, retest, confirmation, biochemical, absorbance, HTS. shares compounds with MsrA inh. purified bovine MsrA, absorbance read-out. inhibition, % at 15.5 µM. 41% of 2,300 active. AID 651822, 2012;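 note: coupled to thioredoxin reductase with NADPH and selenocystamine and DMSO as substrate; 0% = vehicle only and 100% = full effect of reference inhibitor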
# Numbers without * were called inactive; · = no result given. A selection: hits, their analogues and other compounds. The true share with any hit is near 1.5%. Cut-off read from the data, not from the text of the source, unless noted: active = inhibition above about 4.5%; inactive = the rest.
SMILES,Tb MetRS inh,MsrA inh,bovine MsrA act,proCasp7 act,procasp3 activ,MsrA inh confirm
CCCn1cnnc1CNC(=O)[C@@H](Cc1ccccc1)NC(=O)[C@H]1O[C@@H](n2ccc(=O)[nH]c2=O)[C@H](O)[C@@H]1O,·,0,·,·,·,·
COC(=O)C1(C(=O)OC)C2CCCCC2N(S(=O)(=O)c2ccc(C)cc2)[C@@H]1CC(C)=O (some centres undefined),0,0,·,·,·,·
Cc1c(Cc2ccccc2)c(=O)oc2c(CN(C)C)c(O)c(Cl)cc12,0,3,-4,2,-2,·
C[C@H]1[C@H](c2ccccc2)Oc2cccc(NCCc3ccccc3)c2S(=O)(=O)N1Cc1ccc(F)cc1,·,-1,·,·,·,·
C[C@@H]1CCCCO[C@H](CN(C)C(=O)CCC(F)(F)F)[C@H](C)CN([C@@H](C)CO)C(=O)c2cc(NS(=O)(=O)c3ccc(Cl)cc3)ccc2O1,·,3,·,·,·,·
Cc1cccc(NC2=C(C#N)C(=O)NC3(CCCC3)S2)c1,-1,1,-3,1,-7,·
CCc1n[nH]c(=S)n1/N=C/c1cc(Br)c(OC)cc1OC,-1,16*,-5,-12,-10,10*
NC(Cc1ccccc1)C(=O)N1CCCCC1 (centres undefined),0,-1,-3,1,-4,·
CC1(C)CC(=O)c2sc(NC(=O)C(C)(C)C)nc2C1,-1,1,-11,12,11,·
Cc1ccc(Cl)cc1NC(=O)C[n+]1ccc(Cc2ccc([N+](=O)[O-])cc2)cc1,-1,6.6*,-3,4,-4,1
C=CCn1c(-c2csc(-c3ccccc3)n2)n[nH]c1=S,0,5.4*,0,-6,-15,3
COc1ccc2cc3cc(C(=O)NCc4cccnc4)oc3nc2c1,2,5.6*,-6,-2,-7,4
COc1ccc(NC(=O)COC(=O)c2cc(OC)c(OC)c(OC)c2)c([N+](=O)[O-])c1,0,0,-7,7,-3,·
COc1ccc(/C=C(\CC(=O)O)c2nc3ccccc3o2)cc1,1,5.9*,-5,3,-1,4
Cc1nc(Nc2ccncc2)c2oc3ccccc3c2n1,-1,5.4*,-9,-2,6,2
CCOc1cc(/C=N/Nc2ncnc(Cl)c2N)ccc1O,0,4.9*,-7,-15,-4,6.0*
Cc1cc(-c2ccc(/C=N/n3cnnc3)o2)ccc1Cl,0,4.8*,-5,-2,7,3
Cc1ccccc1-c1c(C)oc2cc(O)ccc2c1=O,-1,4.9*,-6,6,-9,2
Cc1cc(/C=C(\C#N)C(=O)NCC2CCCO2)c(C)n1-c1ccc(Cl)cc1 (centres undefined),0,4,-3,8,-2,·
COCCCN1C(=O)C(=O)/C(=C(/O)c2ccc(OC)cc2C)C1c1cccnc1 (centres undefined),-1,4.8*,-5,-3,7,3
CNC(=O)C[C@H]1C(=O)N(c2ccc(Br)cc2)C[C@@H]1CSC,-1,5.6*,-1,·,·,3
COc1cccc(N=c2oc3ccccc3cc2-c2nc3ccccc3[nH]2)c1,-1,5.2*,-3,-15,-1,1
CCOC(=O)/C(=C/c1c[nH]c2ccccc12)NC(C)=O,0,5.0*,0,-3,-6,3
Oc1[nH]c2ccccc2c1C=Nc1ccccc1,0,5.1*,-3,2,-5,2
CNS(=O)(=O)c1cccc(C(=O)OCC(=O)Nc2ccc(OC)cc2[N+](=O)[O-])c1,1,6.0*,-4,-3,8,1
SMILES,Tb MetRS inh,MsrA inh,bovine MsrA act,proCasp7 act,procasp3 activ,MsrA inh confirm
COCCn1c(=NC(=O)c2ccc(S(=O)(=O)N3CCc4ccccc4C3)cc2)sc2cc(S(N)(=O)=O)ccc21,0,5.9*,-9,-3,9,4
CCN1CCCC1Cn1cnc2c([nH]c3cccc(Cl)c32)c1=O (centres undefined),-1,0,-7,6,4,·
CC(C)C[C@H]1COc2cc(N3CCCC3)ccc2S(=O)(=O)N1,·,0,·,·,·,·
CCOc1ccc(-c2cc(C(=O)NCCCn3ccnc3)c3ccccc3n2)cc1,2,2,-3,-1,1,·
CN(C)/N=C/c1ccc(P(c2ccc(/C=N/N(C)C)o2)c2ccc(/C=N/N(C)C)o2)o1,0,5.4*,-7,1,-1,4
COc1cc(/C=C/c2nc3ccccc3c(=O)[nH]2)ccc1O,0,7.0*,-3,·,·,4
Cc1nc2c(o1)C(=O)c1ccccc1C2=Nc1ccccc1,0,8.9*,-2,·,·,15*
CN1CCN(C(=O)c2ccc(CNS(=O)(=O)c3cccc(Cl)c3)cc2)CC1,0,0,-3,·,·,·
Nc1cc(=O)n(Cc2ccccc2)c(N)c1C(=O)NCc1ccccc1,·,-1,·,·,·,·
O=C(N/N=C/c1sc(=O)[nH]c1-[n+]1ccccc1)c1ccccc1[O-],0,4,-6,0,0,·
NC(CSS(=O)(=O)O)=NCCC12CC3CC(CC(O)(C3)C1)C2,0,7.5*,-7,-20,-16,4
Cc1ccc(C)c(NC(=O)CSc2nnc(-c3ccccc3)o2)c1,0,0,0,0,3,·
COc1cc(/C=N/NC(=O)c2cc(-c3cccs3)nc3ccccc23)ccc1O,0,4.9*,-4,4,-3,4
C=CS(=O)(=O)N(C(=C)C(=O)OC)S(C)(=O)=O,·,0,·,·,·,·
COc1ccccc1/C=C/C=N/NC(=O)c1cccs1,1,5.8*,-4,-6,-8,6.7*
CCOC(=O)c1cc(C(C)(C)C)nc(SC)c1C#N,0,6.2*,-4,1,-3,3
COc1cccc2cc(-c3csc(CCn4nc(C)cc4C)n3)c(=O)oc12,-1,5.5*,-9,-14,-1,2
CC(=O)CNc1ccc(S(=O)(=O)N/N=C/c2ccccc2)cc1,-1,1,-8,-4,-8,·
COc1ccc(N(C(=O)c2snc(C(N)=O)c2N)C(C(=O)NCc2ccccc2)c2ccc(O)cc2)cc1OC (centres undefined),0,3,-5,·,·,·
